# Test results reported in ChEMBL document CHEMBL1629563, “Pharmacokinetic and safety evaluation of BILR 355, a second-generation nonnucleoside reverse transcriptase inhibitor, in healthy volunteers” (Antimicrob Agents Chemother, 2008).
# Key:
# [1] = AUC (0 to infinity) in healthy human at 100 mg, po administered as single dose; assay type: ADME, organism-based; set-up: dose 100 mg, time infinity, route oral; conditions: plasma
# In short: (§1)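 Healthy male volunteers, six active plus two placebo per dose group, single oral dose in PEG solution with 200 ml water after overnight fast; breakfast 60 to 90 min post-dose. EDTA plasma sampled predose to 144 h. Assayed by validated LC-MS/MS after protein precipitation. Noncompartmental analysis, AUC by linear up/log down trapezoidal rule; Vss = CL/F·(MRTp.o. − 1/Ka).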
# [2] = AUC (0 to last) in healthy human at 12.5 mg, po administered as single dose; assay type: ADME, organism-based; set-up: dose 12.5 mg, route oral, time 0 - last; conditions: plasma; in short: as §1
# [3] = Mean residence time in healthy human at 12.5 mg, po administered as single dose coadministered with 100 mg of ritonavir; assay type: ADME, organism-based; conditions: in vivo
# Homo sapiens [4] = assay: Toxicity in healthy human assessed as occurrence of fatigue at 37.5 mg, po administered as single dose coadministered with 100 mg of ritonavir; assay type: organism-based; conditions: in vivo
# Homo sapiens [5] = assay: AUC (0 to infinity) in healthy human at 75 mg, po administered as single dose; assay type: ADME, organism-based, Plasma; set-up: dose 75 mg, route oral, time infinity; conditions: in vivo; in short: as §1
# Homo sapiens [6] = assay: Ratio of AUC (0 to infinity) in human at 25 mg, po in presence of 100 mg of ritonavir to AUC (0 to infinity) in human at 25 mg, po; assay type: ADME, organism-based; conditions: in vivo
# [7] = Drug excretion in healthy human urine assessed as unchanged drug at 50 mg, po administered as single dose coadministered with 100 mg of ritonavir by high-pressure liquid chromatography-tandem mass spectrometry/mass spectrometry method; assay type: ADME, organism-based; conditions: read-out: Drug uptake
# In short: (§2)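 Ritonavir 100 mg was given 10 h before and with one oral dose of BILR 355 in PEG solution. Urine was collected by weight as predose blank, then 0-6, 6-24 and 24-72 h, stored at −20°C and assayed by LC-MS/MS. fe = unchanged drug excreted (Ae) as a percentage of dose. Line 50: high-fat breakfast 30 min before dosing.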
# Homo sapiens [8] = assay: Toxicity in healthy human assessed as occurrence of vomiting at 12.5 mg, po administered as single dose relative to control; assay type: organism-based; conditions: in vivo
# [9] = Apparent volume of distribution in terminal phase in healthy human at 12.5 mg, po administered as single dose; assay type: ADME, organism-based; conditions: in vivo, read-out: Vz/F
# In short: (§3)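 Single fasting oral dose of BILR 355 in PEG solution with 200 ml tap water, given to healthy males. Standard breakfast came 60-90 min after the dose. EDTA plasma was sampled predose to 144 h, stored below −18°C and assayed by LC-MS/MS after protein precipitation. Noncompartmental analysis gave Vz/F. Vss/F = CL/F·(MRTp.o. − 1/Ka), with Ka from compartmental modelling.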
# [10] = Apparent volume of distribution in terminal phase in healthy human at 100 mg, po administered as single dose; assay type: ADME, organism-based; conditions: in vivo, read-out: Vz/F; in short: as §3
# [11] = Half life in healthy human at 5 mg, po administered as single dose coadministered with 100 mg of ritonavir; assay type: ADME, organism-based; conditions: in vivo
# [12] = Apparent volume of distribution in terminal phase in healthy human at 25 mg, po administered as single dose coadministered with 100 mg of ritonavir; assay type: ADME, organism-based; conditions: in vivo, read-out: Vz/F
# In short: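 Healthy male volunteers, fasted overnight, got one oral dose of BILR 355 in PEG solution with 200 ml water. Ritonavir 100 mg was given 10 h before and again with the dose. Plasma was sampled (EDTA) from predose to 144 h and assayed by validated LC-MS/MS. Cmax and Vz/F came from noncompartmental analysis. Vss/F = CL/F·(MRTp.o. − 1/Ka), with Ka from compartmental modelling.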
# [13] = AUC (0 to infinity) in healthy human at 37.5 mg, po administered as single dose coadministered with 100 mg of ritonavir; assay type: ADME, organism-based; set-up: dose 37.5 mg, route oral, time infinity; conditions: plasma
# In short: (§4)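 Healthy male volunteers, fasted. Ritonavir 100 mg given 10 h before and again together with single oral BILR 355 in PEG solution. EDTA plasma sampled predose to 144 h. LC-MS/MS assay after protein precipitation. Noncompartmental analysis, AUC by linear up/log down trapezoidal rule; Vss = CL/F·(MRTp.o. − 1/Ka).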
# Homo sapiens [14] = assay: Toxicity in healthy human assessed as occurrence of aphthous stomatitis at 75 mg, po administered as single dose coadministered with 100 mg of ritonavir; assay type: organism-based; conditions: in vivo
# Homo sapiens [15] = assay: Toxicity in healthy human assessed as occurrence of neurological eyelid disorder at 5 mg, po administered as single dose relative to control; assay type: organism-based; conditions: in vivo
# Homo sapiens [16] = assay: Toxicity in healthy human assessed as occurrence of herpes simplex at 5 mg, po administered as single dose relative to control; assay type: organism-based; conditions: in vivo
# [17] = Tmax in healthy human at 75 mg, po administered as single dose coadministered with 100 mg of ritonavir; assay type: ADME, organism-based; conditions: in vivo
# [18] = Renal clearance in healthy human at 25 mg, po administered as single dose by high-pressure liquid chromatography-tandem mass spectrometry/mass spectrometry method; assay type: ADME, organism-based, Kidney; conditions: in vivo, read-out: CL_renal (converted)
# [19] = Half life in healthy human at 5 mg, po administered as single dose; assay type: ADME, organism-based; conditions: in vivo
# Homo sapiens [20] = assay: Toxicity in healthy human assessed as occurrence of fatigue at 5 mg, po administered as single dose coadministered with 100 mg of ritonavir; assay type: organism-based; conditions: in vivo
# [21] = Drug excretion in healthy human urine assessed as unchanged drug in healthy human at 12.5 mg, po administered as single dose by high-pressure liquid chromatography-tandem mass spectrometry/mass spectrometry method; assay type: ADME, organism-based; conditions: read-out: Drug uptake
# In short: (§5)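 Urine was collected by weight after one oral dose of BILR 355 in PEG solution in fasted healthy males. Intervals were predose blank, 0-6, 6-24 and 24-72 h, with the bladder voided before each. Aliquots were stored at −20°C and assayed by LC-MS/MS. fe = amount of unchanged drug excreted (Ae) as a percentage of the administered dose.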
# [22] = Apparent volume of distribution in terminal phase in healthy human at 50 mg, po administered as single dose; assay type: ADME, organism-based; conditions: in vivo, read-out: Vz/F; in short: as §3
# Homo sapiens [23] = assay: Ratio of Cmax in human at 75 mg, po in presence of 100 mg of ritonavir to Cmax in human at 75 mg, po; assay type: ADME, organism-based; conditions: in vivo
# [24] = Apparent oral clearance in healthy human at 50 mg, po administered as single dose coadministered with 100 mg of ritonavir; assay type: ADME, organism-based; conditions: in vivo; in short: as §4
# [25] = AUC (0 to infinity) in healthy human at 12.5 mg, po administered as single dose coadministered with 100 mg of ritonavir; assay type: ADME, organism-based; set-up: dose 12.5 mg, route oral, time infinity; conditions: plasma; in short: as §4
# [26] = Mean residence time in healthy human at 75 mg, po administered as single dose; assay type: ADME, organism-based; conditions: in vivo
# [27] = Drug excretion in healthy human urine assessed as unchanged drug at 75 mg, po administered as single dose coadministered with 100 mg of ritonavir by high-pressure liquid chromatography-tandem mass spectrometry/mass spectrometry method; assay type: ADME, organism-based; conditions: read-out: Drug uptake; in short: as §2
# Homo sapiens [28] = assay: Ratio of AUC (0 to infinity) in human at 50 mg, po in presence of 100 mg of ritonavir to AUC (0 to infinity) in human at 50 mg, po; assay type: ADME, organism-based; conditions: in vivo
# Homo sapiens [29] = assay: Toxicity in healthy human assessed as occurrence of nausea at 5 mg, po administered as single dose relative to control; assay type: organism-based; conditions: in vivo
# [30] = Drug excretion in healthy human urine assessed as unchanged drug at 25 mg, po administered as single dose by high-pressure liquid chromatography-tandem mass spectrometry/mass spectrometry method; assay type: ADME, organism-based; conditions: read-out: Drug uptake; in short: as §5
# [31] = AUC (0 to last) in healthy human at 5 mg, po administered as single dose coadministered with 100 mg of ritonavir; assay type: ADME, organism-based; set-up: dose 5 mg, time 0 - last, route oral; conditions: plasma; in short: as §4
smiles,measurement,setting,value
CCN1c2ncc(CCOc3cc[n+]([O-])c4ccccc34)cc2C(=O)N(C)c2cccnc21 [BILR 355],AUC(0-inf),[1],1310 ng·h/mL
same,AUC(0-t),[2],56.2 ng·h/mL
same,MRT,[3],24.8 h
same,Activity,Homo sapiens [4],0%
same,AUC,Homo sapiens [5],779 ng·h/mL
same,Ratio,Homo sapiens [6],31.1
same,dose excreted,[7],3.58%
same,Activity,Homo sapiens [8],0%
same,Vd/F,[9],1430 L
same,Vd/F,[10],213 L
same,half-life,[11],14.7 h
same,Vd/F,[12],97.6 L
same,AUC(0-inf),[13],5960 ng·h/mL
same,Activity,Homo sapiens [14],0%
same,Activity,Homo sapiens [15],0%
same,Activity,Homo sapiens [16],16.7%
same,Tmax,[17],1.63 h
same,CL renal,[18],11.5 mL/min
same,half-life,[19],5.02 h
same,Activity,Homo sapiens [20],0%
same,dose excreted,[21],0.212%
same,Vd/F,[22],460 L
same,Ratio,Homo sapiens [23],2.3
same,CL/F,[24],131 mL/min
same,AUC(0-inf),[25],1960 ng·h/mL
same,MRT,[26],2.95 h
same,dose excreted,[27],5.44%
same,Ratio,Homo sapiens [28],15.5
same,Activity,Homo sapiens [29],0%
same,dose excreted,[30],0.405%
same,AUC(0-t),[31],615 ng·h/mL
